We go through two compounds from ChEMBL document CHEMBL1145196, “Medicinal chemistry driven approaches toward novel and selective serotonin 5-HT6 receptor ligands” (J Med Chem, 2005).

As usually defined, the Ki is the equilibrium dissociation constant of an inhibitor or competing ligand from its target.

The target of test [1] is T1, 5-hydroxytryptamine receptor 6 (Homo sapiens, UniProt P50406). The experiment in a line: Inhibition of [3H]LSD binding to human 5-hydroxytryptamine 6 receptor expressed in HEK293 cells. Format: cell-based. The gist of the method:
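Bound ligand collected on polyethylenimine-pretreated glass fiber filters, washed with 50 mM Tris Cl pH 7.4, counted by liquid scintillation. Nonspecific binding defined with 100 µM serotonin. Competition data fitted by LIGAND; triplicate determinations per point.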

For test [2], the target named is T1, 5-hydroxytryptamine receptor 6. The experiment in a line: Agonist activity against cAMP accumulation in C6 cells expressing 5-hydroxytryptamine 6 receptor. Format: functional, cell-based. The following applies: Rattus norvegicus, filed as agonist.

T1 sequence (P50406 whole entry): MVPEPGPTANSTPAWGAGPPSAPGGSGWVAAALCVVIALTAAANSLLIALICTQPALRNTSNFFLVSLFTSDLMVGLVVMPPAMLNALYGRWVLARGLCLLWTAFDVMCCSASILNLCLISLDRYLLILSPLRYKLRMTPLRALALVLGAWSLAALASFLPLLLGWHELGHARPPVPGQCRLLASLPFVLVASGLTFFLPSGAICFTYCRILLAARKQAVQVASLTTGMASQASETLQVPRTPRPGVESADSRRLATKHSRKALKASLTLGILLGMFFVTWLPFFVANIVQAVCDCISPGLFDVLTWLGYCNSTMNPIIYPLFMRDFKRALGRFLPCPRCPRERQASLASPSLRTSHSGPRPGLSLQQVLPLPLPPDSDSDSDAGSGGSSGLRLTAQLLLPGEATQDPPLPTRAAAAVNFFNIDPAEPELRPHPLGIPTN

Compound `CN(C)CCc1c[nH]c2ccc(NS(=O)(=O)c3ccc(-c4ccccc4)cc3)cc12` displayed an inhibition constant (Ki) in test [1] of 0.4 nM. Moreover, in test [2], the Activity entry was “Agonist”.

For the compound `Cc1c(S(=O)(=O)Nc2ccc3[nH]cc(CCN(C)C)c3c2)sc2ccc(Cl)cc12`, the affinity in test [1] corresponds to a Ki of 0.1 nM. Also, the Activity result in test [2] was “Agonist”.
